# In ChEMBL document CHEMBL1152796, “Azole antimicrobial pharmacophore-based tetrazoles: synthesis and biological evaluation as potential antimicrobial and anticonvulsant agents” (Bioorg Med Chem, 2009):
# Active and inactive are the calls of the source. The calls are words filed in the database; no cut-off is given here.
# Columns and labels:
# [1] = test system: Micrococcus luteus; assay: Antibacterial activity against Micrococcus luteus ATCC 21881 at 1 mg/mL after 24 hrs by agar diffusion method; type: functional; conditions: ATCC 21881, 24 h, read-out: Diameter of inhibition zone
# In short: (§1)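 Agar disc diffusion: 5 mm sterile paper discs soaked in 1 mg/mL test solution in DMSO were placed on agar seeded with the organism, in triplicate, with a DMSO-only control. Bacterial plates were incubated at 37 °C for 24 h and fungal plates for 7 days. Read-out was the average inhibition-zone diameter in mm. Fungi were clinical isolates.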
# [2] = test system: Pichia kudriavzevii; assay: Antifungal activity against Candida krusei isolate after 72 hrs by twofold serial dilution method; type: functional, organism-based
# [3] = test system: Escherichia coli; assay: Antibacterial activity against Escherichia coli ATCC 25922 at 1 mg/mL after 24 hrs by agar diffusion method; type: functional; conditions: ATCC 25922, 24 h, read-out: Diameter of inhibition zone; in short: as §1
# [4] = test system: Bacillus subtilis; assay: Antibacterial activity against Bacillus subtilis NRRL B-14819 after 24 to 48 hrs by twofold serial dilution method; type: functional
# In short: (§2)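 Broth microdilution in Müller–Hinton broth. DMSO stocks at 800 were diluted twofold from 400 down to 6.25. Wells received 10^6 CFU/mL bacterial suspension and were incubated at 36 °C for 24–48 h, with controls. MIC was read per well. Duplicate assays; run only for compounds giving inhibition zones ≥14 mm.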
# [5] = test system: Escherichia coli; assay: Antibacterial activity against Escherichia coli ATCC 25922 after 24 to 48 hrs by twofold serial dilution method; type: functional; in short: as §2
# [6] = test system: Candida tropicalis; assay: Antifungal activity against Candida tropicalis isolate after 72 hrs by twofold serial dilution method; type: functional, organism-based
# [7] = test system: Pseudomonas aeruginosa; assay: Antibacterial activity against Pseudomonas aeruginosa ATCC 27853 at 1 mg/mL after 24 hrs by agar diffusion method; type: functional; conditions: ATCC 27853, 24 h, read-out: Diameter of inhibition zone; in short: as §1
# [8] = test system: Staphylococcus aureus; assay: Antibacterial activity against Staphylococcus aureus ATCC 6538 after 24 to 48 hrs by twofold serial dilution method; type: functional; in short: as §2
# [9] = test system: Klebsiella pneumoniae; assay: Antibacterial activity against Klebsiella pneumoniae isolate at 1 mg/mL after 24 hrs by agar diffusion method; type: functional; conditions: read-out: Diameter of inhibition zone; in short: as §1
# [10] = test system: Pseudomonas aeruginosa; assay: Antibacterial activity against Pseudomonas aeruginosa ATCC 27853 after 24 to 48 hrs by twofold serial dilution method; type: functional; in short: as §2
# [11] = test system: Staphylococcus aureus; assay: Antibacterial activity against Staphylococcus aureus ATCC 6538 at 1 mg/mL after 24 hrs by agar diffusion method; type: functional; conditions: ATCC 6538, 24 h, read-out: Diameter of inhibition zone; in short: as §1
# [12] = test system: Candida albicans; assay: Antifungal activity against Candida albicans isolate after 72 hrs by twofold serial dilution method; type: functional
# [13] = test system: Micrococcus luteus; assay: Antibacterial activity against Micrococcus luteus ATCC 21881 after 24 to 48 hrs by twofold serial dilution method; type: functional; in short: as §2
# [14] = test system: Trichophyton rubrum; assay: Antifungal activity against Trichophyton rubrum isolate after 72 hrs by twofold serial dilution method; type: functional, organism-based
# [15] = test system: Aspergillus fumigatus; assay: Antifungal activity against Aspergillus fumigatus isolate at 1 mg/mL after 7 days by agar diffusion method; type: functional; conditions: 168 h, read-out: Diameter of inhibition zone; in short: as §1
# [16] = test system: Aspergillus niger; assay: Antifungal activity against Aspergillus niger isolate after 72 hrs by twofold serial dilution method; type: functional, organism-based
# [17] = test system: Candida albicans; assay: Antifungal activity against Candida albicans isolate at 1 mg/mL after 7 days by twofold serial dilution method; type: functional; conditions: 168 h, read-out: Diameter of inhibition zone
# [18] = test system: Klebsiella pneumoniae; assay: Antibacterial activity against Klebsiella pneumoniae isolate after 24 to 48 hrs by twofold serial dilution method; type: functional; in short: as §2
# [19] = test system: Bacillus subtilis; assay: Antibacterial activity against Bacillus subtilis NRRL B-14819 at 1 mg/mL after 24 hrs by agar diffusion method; type: functional; conditions: read-out: Diameter of inhibition zone; in short: as §1
# [20] = test system: Aspergillus fumigatus; assay: Antifungal activity against Aspergillus fumigatus isolate after 72 hrs by twofold serial dilution method; type: functional
Compound,zone of inhibition at 1000 µg/mL [1],Activity [2],zone of inhibition at 1000 µg/mL [3],MIC [4],MIC [5],Activity [6],zone of inhibition at 1000 µg/mL [7],MIC [8],zone of inhibition at 1000 µg/mL [9],MIC [10],zone of inhibition at 1000 µg/mL [11],MIC [12],MIC [13],Activity [14],zone of inhibition at 1000 µg/mL [15],Activity [16],zone of inhibition at 1000 µg/mL [17],MIC [18],zone of inhibition at 1000 µg/mL [19],MIC [20]
Clc1ccc(C(Cn2nnnc2Cc2ccccc2)OCc2nnc(Nc3ccccc3)o2)cc1 (centres undefined),≥ 14 mm,inactive,≥ 14 mm,50 µg/mL,50 µg/mL,inactive,≥ 14 mm,25 µg/mL,≥ 14 mm,≥ 200 µg/mL,≥ 14 mm,25 µg/mL,≥ 200 µg/mL,inactive,≥ 14 mm,inactive,≥ 14 mm,≥ 200 µg/mL,≥ 14 mm,≥ 200 µg/mL
Clc1ccccc1C(c1ccccc1)(c1ccccc1)n1ccnc1 [CLOTRIMAZOLE],,,,,,,,,,,,6.25 µg/mL,,,,,,,,12.5 µg/mL
Clc1ccc(COC(Cn2ccnc2)c2ccc(Cl)cc2Cl)c(Cl)c1 (centres undefined) [MICONAZOLE],,,,,,,,,,,,3.12 µg/mL,,,,,,,,3.12 µg/mL
